From ChEMBL document CHEMBL1122686, “Troponoids. 6. Troponylpiperazines: a new class of dopamine agonists” (1984)
The source made the active and inactive calls. The calls are words filed in the database; no cut-off is given here.

Experiments:
Rattus norvegicus [1] = assay: Inhibition of the 6-OHDA-induced Hypokinesia in rat, at 50 mg/Kg sc, expressed as cumulative ambulation score; format: functional
Summary of the method: (§1)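 Male Sprague-Dawley rats (~280 g), anesthetized with pentobarbital, got 6-OHDA (26 µg/4 µL) bilaterally into the anterolateral hypothalamus. Four days later, only near-akinetic rats in a 36-square open field were used. Doses were free base, given sc in distilled water or Tween 80 suspension. Ambulation (all four limbs in one square) was scored in six 2-min periods at 15–120 min, then summed.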

Rattus norvegicus [2] = assay: Inhibition of the 6-OHDA-induced Hypokinesia in rat, at 50 mg/Kg sc, expressed as cumulative ambulation score; inactive; format: functional, organism-based; summary of the method: as §1
Rattus norvegicus [3] = assay: Rotational behavior induced by the compound in rats with a unilateral 6-OHDA-induced lesion of the Nigro-striatal dopamine, at 8 mg/Kg sc; format: functional
Summary of the method: (§2)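 Rats (~250 g at surgery, pentobarbital 40 mg/kg ip) received unilateral 6-OHDA (8 µg in 3 µL) to lesion the nigrostriatal pathway. At 3–4 weeks, rats turning 8–10 times/min after apomorphine 0.25 mg/kg sc were selected. They were housed singly, food-restricted to 350–400 g, dosed sc (free base) in groups of 4–8, and placed at once in automatic rotometers. Total contralateral turns (mean ± SEM) and duration of action (h) were recorded.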

Rattus norvegicus [4] = assay: Inhibition of the 6-OHDA-induced Hypokinesia in rat, at 10 mg/Kg sc, expressed as cumulative ambulation score; format: functional; summary of the method: as §1
Rattus norvegicus [5] = organism: Rattus norvegicus; assay: Duration of activity was determined; format: functional; summary of the method: as §2
Rattus norvegicus [6] = assay: Inhibition of the 6-OHDA-induced Hypokinesia in rat, at 25 mg/Kg sc, expressed as cumulative ambulation score; inactive; format: functional, organism-based; summary of the method: as §1
Rattus norvegicus [7] = assay: Rotational behavior induced by the compound in rat with a unilateral 6-OHDA-induced lesion of the Nigro-striatal dopamine, at 50 mg/Kg sc; duration of activity=6 hr; format: functional; summary of the method: as §2
Rattus norvegicus [8] = assay: Rotational behavior induced by the compound in rat with a unilateral 6-OHDA-induced lesion of the Nigro-striatal dopamine, at 25 mg/Kg sc; duration of activity=4 hr; format: functional; summary of the method: as §2
Rattus norvegicus [9] = assay: Inhibition of the 6-OHDA-induced Hypokinesia in rat, at 25 mg/Kg sc, expressed as cumulative ambulation score; format: functional; summary of the method: as §1
Rattus norvegicus [10] = organism: Rattus norvegicus; assay: Duration of activity in rat; format: functional; summary of the method: as §2
Rattus norvegicus [11] = assay: Rotational behavior induced by the compound in rat with a unilateral 6-OHDA-induced lesion of the Nigro-striatal dopamine, at 75 mg/Kg sc; format: functional; summary of the method: as §2
Rattus norvegicus [12] = assay: Effect on dopamine agonist-induced rotation in unilaterally 6-OH-DA-lesioned rat at 0.25 mg/kg, ip; Compound 35 was injected subcutaneously at 75 mg/kg; format: functional
Summary of the method: (§3)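 Rats were unilaterally 6-OHDA-lesioned and apomorphine-screened for rotation. Haloperidol (0.1, 0.25 or 0.5 mg/kg ip) or vehicle was given 1 h before the DA agonist (75 mg/kg sc). Total contralateral turns were counted automatically in rotometers (mean ± SEM). Percent decrease was taken relative to vehicle pretreatment, with significance by Student's t test.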

Rattus norvegicus [13] = assay: Effect on dopamine agonist-induced rotation in unilaterally 6-OH-DA-lesioned rat at 0.5 mg/kg, ip; Compound 35 was injected subcutaneously at 75 mg/kg; format: functional; summary of the method: as §3
Rattus norvegicus [14] = assay: Percent decrease on dopamine agonist-induced rotation in unilaterally 6-OH-DA-lesioned rat at 0.5 mg/kg; format: functional; summary of the method: as §3
Rattus norvegicus [15] = assay: Percent decrease on dopamine agonist-induced rotation in unilaterally 6-OH-DA-lesioned rat at 0.1 mg/kg; format: functional; summary of the method: as §3
Rattus norvegicus [16] = assay: Percent decrease on dopamine agonist-induced rotation in unilaterally 6-OH-DA-lesioned rat at 0.25 mg/kg; format: functional; summary of the method: as §3
Rattus norvegicus [17] = assay: Effect on dopamine agonist-induced rotation in unilaterally 6-OH-DA-lesioned rat at 0.1 mg/kg, ip; Compound 35 was injected subcutaneously at 75 mg/kg; format: functional; summary of the method: as §3
Rattus norvegicus [18] = assay: Drug pretreatment vs. vehicle pretreatment; statistical analysis by Student''s t test at 0.1 mg/kg; NS-Not Significant; format: functional, organism-based; design: dose 0.1 mg/kg; summary of the method: as §3
Rattus norvegicus [19] = assay: Rotational behavior induced by the compound in rats with a unilateral 6-OHDA-induced lesion of the Nigro-striatal dopamine, at 50 mg/Kg sc; duration of activity=6 hr; format: functional; summary of the method: as §2
Rattus norvegicus [20] = assay: Rotational behavior induced by the compound in rat with a unilateral 6-OHDA-induced lesion of the Nigro-striatal dopamine, at 75 mg/Kg sc; duration of activity=9 hr; format: functional
Rattus norvegicus [21] = assay: Rotational behavior induced by the compound in rat with a unilateral 6-OHDA-induced lesion of the Nigro-striatal dopamine, at 25 mg/Kg sc; duration of activity=5 hr; format: functional
Rattus norvegicus [22] = assay: Rotational behavior induced by the compound in rat with a unilateral 6-OHDA-induced lesion of the Nigro-striatal dopamine, at 50 mg/Kg sc, duration of activity=6 hr; format: functional

Structure (SMILES): O=c1cccccc1N1CCN(CC(O)CO)CC1 (stereo not given)
- Score (Rattus norvegicus [1]): 58

Structure (SMILES): CC(C)N1CCN(c2cccccc2=O)CC1
- Score (Rattus norvegicus [1]): 431

Structure (SMILES): CCCCN1CCN(c2cccccc2=O)CC1
- Score (Rattus norvegicus [2]): inactive

Structure (SMILES): CC(C)(C)N1CCN(c2cccccc2=O)CC1
- Score (Rattus norvegicus [2]): inactive

Structure (SMILES): CN1CCN(c2ccccc2)CC1
- Score (Rattus norvegicus [2]): inactive

Structure (SMILES): CCOC(=O)CN1CCN(c2cccccc2=O)CC1
- Score (Rattus norvegicus [2]): inactive

Structure (SMILES): CCOCCN1CCN(c2cccccc2=O)CC1.O=C(O)/C=C\C(=O)O
- Score (Rattus norvegicus [1]): 67

Structure (SMILES): CCCN1CCN(c2cccccc2=O)CC1
- Score (Rattus norvegicus [1]): 159

Structure (SMILES): OCCN1CCN(c2ccccc2)CC1
- Score (Rattus norvegicus [2]): inactive

Structure (SMILES): NC(=O)CN1CCN(c2cccccc2=O)CC1
- Score (Rattus norvegicus [2]): inactive

Structure (SMILES): CC(C)C[C@H]1C(=O)N2CCC[C@H]2[C@]2(O)O[C@](NC(=O)[C@@H]3C=C4c5cccc6[nH]c(Br)c(c56)C[C@H]4N(C)C3)(C(C)C)C(=O)N12 [BROMOCRIPTINE]
- Score (Rattus norvegicus [3]): 4868
- Score (Rattus norvegicus [4]): 112
- Duration of action (Rattus norvegicus [5]): 18 h

Structure (SMILES): O=c1cccccc1N1CCN(CCOc2ccccc2)CC1
- Score (Rattus norvegicus [2]): inactive

Structure (SMILES): CC1CCN(c2cccccc2=O)CC1
- Score (Rattus norvegicus [2]): inactive

Structure (SMILES): Br.O=c1c(Br)ccccc1N1CCN(CCO)CC1
- Score (Rattus norvegicus [1]): 136

Structure (SMILES): CC(=O)NCCN1CCN(c2cccccc2=O)CC1
- Score (Rattus norvegicus [2]): inactive

Structure (SMILES): O=c1ccc(Cl)ccc1N1CCN(CCO)CC1
- Score (Rattus norvegicus [2]): inactive

Structure (SMILES): CC(O)C(C)N1CCN(c2cccccc2=O)CC1 (stereo not given)
- Score (Rattus norvegicus [6]): inactive

Structure (SMILES): O=c1cccccc1N1CCN(CCO)CC1
- Score (Rattus norvegicus [7]): 1378
- Score (Rattus norvegicus [1]): 187
- Score (Rattus norvegicus [8]): 369
- Score (Rattus norvegicus [9]): 88
- Duration of action (Rattus norvegicus [10]): 12 h
- Score (Rattus norvegicus [11]): 4582

Structure (SMILES): O=C(CCCN1CCC(O)(c2ccc(Cl)cc2)CC1)c1ccc(F)cc1 [HALOPERIDOL]
- Total no. of turns (Rattus norvegicus [12]): 1055
- Total no. of turns (Rattus norvegicus [13]): 567
- Decrease (Rattus norvegicus [14]): -77%
- Decrease (Rattus norvegicus [15]): -33%
- Decrease (Rattus norvegicus [16]): -56%
- Total no. of turns (Rattus norvegicus [17]): 1626
- P (Rattus norvegicus [18]): inactive

Structure (SMILES): O=c1cccccc1N1CCNCC1
- Score (Rattus norvegicus [1]): 55

Structure (SMILES): O=C1CCCCCC1N1CCN(CCO)CC1 (stereo not given)
- Score (Rattus norvegicus [2]): inactive

Structure (SMILES): N#CCN1CCN(c2cccccc2=O)CC1
- Score (Rattus norvegicus [1]): 126

Structure (SMILES): CC(O)CN1CCN(c2cccccc2=O)CC1 (stereo not given)
- Score (Rattus norvegicus [1]): 400
- Score (Rattus norvegicus [9]): 190

Structure (SMILES): CC(C)(C)C(=O)OCCN1CCN(c2cccccc2=O)CC1.O=C(O)/C=C\C(=O)O
- Score (Rattus norvegicus [1]): 137

Structure (SMILES): CC(=O)OCCN1CCN(c2cccccc2=O)CC1
- Score (Rattus norvegicus [1]): 232
- Score (Rattus norvegicus [8]): 743
- Score (Rattus norvegicus [9]): 106
- Duration of action (Rattus norvegicus [10]): 10 h
- Score (Rattus norvegicus [19]): 1485
- Score (Rattus norvegicus [11]): 3640

Structure (SMILES): CCN1CCN(c2cccccc2=O)CC1
- Score (Rattus norvegicus [1]): 70

Structure (SMILES): CN1CCN(c2cccccc2=O)CC1.O=C(O)/C=C\C(=O)O
- Score (Rattus norvegicus [20]): 2842
- Score (Rattus norvegicus [21]): 551
- Score (Rattus norvegicus [1]): 278
- Duration of action (Rattus norvegicus [10]): 9 h
- Score (Rattus norvegicus [22]): 1814

Structure (SMILES): CC(C)CN1CCN(c2cccccc2=O)CC1.O=C(O)/C=C\C(=O)O
- Score (Rattus norvegicus [9]): 372

Structure (SMILES): CN1CCCN(c2cccccc2=O)CC1
- Score (Rattus norvegicus [2]): inactive

Structure (SMILES): CC(CO)N1CCN(c2cccccc2=O)CC1 (stereo not given)
- Score (Rattus norvegicus [6]): inactive

Structure (SMILES): O=c1cccccc1N1CCN(CCCO)CC1
- Score (Rattus norvegicus [1]): 71

Structure (SMILES): CN1CCC(c2cccccc2=O)CC1
- Score (Rattus norvegicus [2]): inactive
